High-throughput results as filed in PubChem BioAssay.
Sampled rows, rich in hits. Any-hit rate of the full collection: about 1.8%.
hiPSC survival: enhancers of human iPSC single-cell survival; AID 602274; hiPSC single-cell survival, ATPlite luminescence; 100% = ROCK inhibitor wells, 0% = DMSO; survival enhancement, % at 20 µM; hit rate 0.044% among 360,000; in the data active = survival enhancement above about 18%;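 also: cells exposed to compounds for 16 hours before the ATP read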
Jurkat NFkB inh: inhibitors of the PMA/ionomycin-induced NF-kB reporter in Jurkat cells; inhibition, % at 4 µM; PMA/ionomycin-induced NF-kB luciferase reporter, luminescence; hit rate 0.53% among 330,000; in the data active = inhibition above about 50%
697 NFkB inh: inhibitors of the PMA/ionomycin-induced NF-kB reporter in 697 B cells; hit rate 0.33% among 330,000; 697 B-cell NF-kB luciferase reporter, 16 h; AID 435022; inhibition, % at 4 µM; in the data active = inhibition above about 35%
TAG inh: reduces triacylglycerol accumulation in H9c2 cells; inhibition, % at 12.5 µM; Nile Red lipid (TAG) fluorescence; cells loaded with 200 µM oleic acid; hit rate 0.66% among 230,000;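 active = pattern-corrected inhibition of lipid staining of at least 50% with the nuclear-stain viability signal not falling by more than 50%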;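 also: 0% = DMSO wells and 100% = triacsin C control wells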
Hep lipid drop: modulators of hepatic lipid droplet formation; AML12 mouse hepatocytes, oleate lipid droplets, BODIPY imaging; inhibition, % at 6.5 µM; hit rate 0.4% among 240,000;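 active = lipid droplet intensity inhibited by at least 50%, with more than 500 cells counted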
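Material: mouse AML12 hepatocyte cell line, fixed after treatment; Timing: compound with oleate, overnight; Technique: high-content imaging of BODIPY-stained droplets and DAPI nuclei; Probe or stimulus: oleate, 100 µM final; Dosing: compound at 6.5 µM only.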
Gli-Sufu block: Gli-Sufu pathway antagonism | Sufu-KO-LIGHT fibroblasts, Gli luciferase reporter luminescence | inhibition, % at 5 µM | hit rate 0.74% among 340,000;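 active = inhibition above about 55%, limit read from the data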;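 also: 0% = DMSO-treated cells and 100% = wells with medium but no cells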
697 NFkB conf: lowers PMA/ionomycin-induced NF-kB signal in 697 B cells; 697 B-cell NF-kB luciferase, 16 h; hit rate 35% among 2,000; inhibition, % at 4 µM; shares compounds with 697 NFkB inh; AID 449746; in the data active = inhibition mostly above about 28%, no sharp cut-off; inactive = mostly below about 22%
Numbers without * were called inactive; i = inactive; · = not tested or not shown.

SMILES | hiPSC survival | Jurkat NFkB inh | 697 NFkB inh | TAG inh | Hep lipid drop | Gli-Sufu block | 697 NFkB conf
CCCOc1ccc(-c2cc3onc(-c4ccccc4)c3c(=O)n2C)cc1 | -2 | 10 | -278 | -41 | · | -38 | -370
O=C(Nc1cccc(C(F)(F)F)c1)C1Cc2c(-c3ccccc3)ccnc2O1 (stereo not drawn) | 4 | · | · | -8 | · | · | ·
COC(=O)c1[nH]c2c(c1C)C(=O)CC(c1ccc(C)cc1)C2 (stereo not drawn) | 1 | 20 | 2 | -18 | 5 | 2 | ·
COc1cc(C(=O)O)ccc1OCC(=O)N1CCOCC1 | -1 | 1 | 40* | · | · | 1 | -7
O=C(Cc1ccccc1F)NC1CCCN(Cc2ccc(Cl)cc2)C1 (stereo not drawn) | 0 | -9 | -16 | · | -15 | 13 | ·
CCC(=O)OCCNc1cc(SCCC(=O)OC)c2nonc2c1[N+](=O)[O-] | -2 | 25 | -10 | 15 | 9 | -2 | ·
COc1ccc(N/C=C/C(=O)c2ccccc2)cc1 | -1 | -46 | -327 | · | -2 | -58 | -324
COc1ccc(-c2ccc(F)cc2)cc1[C@H]1[C@H]2C=CC[C@@H](C)[C@@H]2C(=O)N1Cc1ccccc1 | 2 | 0 | 40* | 1 | 32 | 35 | 46*
Cc1ccsc1/C=N/NC(=O)Cc1cccn1C | 7 | -22 | 8 | · | 5 | -8 | ·
CC(C)(C)c1ccc(/C=N/Nc2cccc(C(=O)O)c2)cc1 | -1 | -55 | -97 | 0 | 7 | -270 | ·
COc1ccc(CN2CCSCC2)c(C)c1C | -1 | 2 | -2 | -8 | -12 | 8 | ·
O=C(O)c1ccc(N/N=C/c2cc3cc4c(cc3nc2Cl)OCCO4)cc1 | 0 | -103 | -493 | 29 | 8 | -133 | -480
CCNC(=O)C1(C)CCCN(Cc2ccc(Oc3ccccc3)cc2)C1 (stereo not drawn) | -2 | · | · | -4 | · | · | ·
COc1ccc(OCc2cccc(C(=O)NN)c2)cc1 | -1 | 6 | 68* | · | -4 | -155 | 29*
Nc1cc(=O)[nH]c(SCC(=O)Nc2ccccc2Sc2ccccc2)n1 | 0 | -8 | -1 | 15 | -6 | 27 | ·
CCN(CC)CCN(Cc1cc2cc(C)ccc2[nH]c1=O)C(=S)Nc1ccccc1 | -3 | 2 | -8 | 38 | -8 | 40 | ·
Nc1ccnc(Oc2ccc(F)cc2)c1 | 3 | -1 | -14 | · | 8 | -15 | ·
O=C(CCCN1C(=O)/C(=C/c2ccccc2Cl)SC1=S)NNC(=O)c1ccccc1 | -1 | 13 | 40* | · | 5 | 6 | 42*
N=c1ccn(Cc2c(Cl)cccc2Cl)cc1 | 2 | 42 | 47* | -15 | -4 | 5 | 57*
CCOc1ccc(C(C)=O)cc1Cn1nc(C(=O)O)c2ccccc2c1=O | 0 | 4 | 35* | 13 | · | 0 | 7
COc1ccc(CNc2nc3ccccc3n2CCN2CCCCC2)cc1 | 0 | -9 | -34 | 6 | -4 | 35 | ·
COc1ccc(C(C)(C)C)cc1NC(=O)COc1ccc(-c2nnco2)cc1 | 0 | 9 | -25 | 7 | · | -1 | ·
FC(F)(F)c1cc(CCN2CCNC[C@H]2Cc2cccc3ccccc23)cc(C(F)(F)F)c1 | -3 | 20 | 36* | 18 | · | -4 | 13
CCN1C(=NCCOC)N[C@@H](c2cccc(C(F)(F)F)c2)C(C(=O)OC)=C1C | -1 | 0 | -16 | 35 | · | 14 | ·
Cc1cc(C(C)(C)C)ccc1OCCN(C)C | 7 | -2 | 21 | · | · | -7 | ·
SMILES | hiPSC survival | Jurkat NFkB inh | 697 NFkB inh | TAG inh | Hep lipid drop | Gli-Sufu block | 697 NFkB conf
COCCN(C(=O)COC(=O)c1c(C)nn(-c2ccccc2)c1C)c1c(N)n(Cc2ccccc2)c(=O)[nH]c1=O | 0 | · | · | 18 | · | · | ·
COc1ccc(NC(=O)C2CCN(S(=O)(=O)c3ccc(N4CCCC4=O)cc3)CC2)c(OC)c1 | 1 | 0 | 10 | · | -7 | 39 | ·
CC(=O)N1c2ccc(S(=O)(=O)N(C)CC(=O)NC(C)c3ccccc3)cc2CC1C (stereo not drawn) | 0 | 5 | -7 | · | 32 | -8 | ·
CN1C(=O)CC(c2ccco2)Sc2ccccc21 (stereo not drawn) | 2 | -2 | 39* | · | · | 10 | 29*
O=C(CN1CCCCC1)Nc1c2c(nc3ccccc13)N(c1ccccc1)CC2 | -2 | -5 | 7 | 45 | -5 | 4 | ·
COC(=O)[C@@H]1CC[C@H](C)[C@@H](c2ccc(C)cc2)N1C(=O)c1ccc(/C=N/O[C@@H](C)c2cn([C@H](CO)Cc3ccccc3)nn2)cc1 | · | 28 | 52* | · | -19 | · | 26
COc1ccc(CC(=O)Nc2cccc(-c3ccc4nnc(C)n4n3)c2)cc1 | 0 | 20 | 35 | 11 | 9 | 14 | 29*
COc1cccc(N2CCN(S(=O)(=O)c3ccc4c(c3)oc(=O)n4C)CC2)c1 | 0 | -1 | -32 | · | 1 | 8 | ·
Cc1ccc(Cc2cnc(NC(=O)c3cccs3)s2)cc1 | 1 | -124 | -299 | -16 | · | -116 | -259
Cc1ccc(OCC(O)CNC2CCCC2)c(C)c1 (stereo not drawn) | 0 | 6 | 19 | · | -5 | 14 | ·
O=C(CCCN1C(=O)S/C(=C\C=C\c2ccccc2)C1=O)Nc1ccc(C(=O)O)cc1 | 0 | -8 | 48* | · | 4 | -22 | 53*
Cc1cccc(-c2nc(CSc3nc4c(c(=O)[nH]3)CCC4)c(C)o2)c1 | -1 | 24 | 39* | 3 | 0 | -3 | 21
CC(C)c1ccc2oc(-c3ccc(NC(=O)c4ncn[nH]4)cc3)nc2c1 | -1 | -66 | -144 | · | 2 | -15 | ·
CCc1cc2c(-c3ccccc3)cc(=O)oc2cc1OC(C)C(=O)NCC1CCC(C(=O)O)CC1 (stereo not drawn) | 0 | -12 | 41* | · | · | 0 | 19
COc1cccc(C2C(C#N)=C(N)OC(C(C)(C)C)=C2C#N)c1 (stereo not drawn) | 1 | 7 | 36* | 1 | · | -19 | 4
CN(Cc1cnccn1)Cc1ccccc1OCC(O)CN1CCc2ccccc2C1 (stereo not drawn) | 0 | 9 | 19 | -6 | 10 | 20 | ·
CC1Cc2ccccc2N1C(=O)COC(=O)/C=C/c1ccc(F)cc1 (stereo not drawn) | 0 | -9 | -3 | -18 | · | 7 | ·
Cc1cc2cc(CN(CC3CCCO3)C(=O)c3cnccn3)c(=O)[nH]c2cc1C (stereo not drawn) | 0 | 9 | 36* | -9 | -7 | 4 | 6
O=C(Nc1nnc(Cc2ccccc2)s1)Nc1ccccc1F | 0 | -13 | -22 | -2 | 5 | -8 | ·
CCN1CCN(C(=O)CSc2cc(=O)n(CC)c3ccccc23)CC1 | -2 | -4 | 39* | 23 | 4 | 30 | 54*
C[C@H](CO)N1C[C@H](C)[C@@H](CN(C)C(=O)Nc2ccccc2)Oc2c(NS(=O)(=O)c3cccs3)cccc2C1=O | 1 | -5 | -22 | -20 | · | -7 | ·
N=c1ccn(Cc2ccccc2Cl)cc1 | -1 | 41 | 46* | -81 | -7 | 25 | 48*
